{"source": "paper PMC8752318", "about": "(Nano Today, 2022)", "key": {"[1]": {"system": "SARS-CoV-2 B.1.617.2 pseudovirus", "settings": "in vivo, ip"}, "[2]": {"system": "STING-dependent IRF3", "settings": "ref [44]; cited from earlier work"}, "[3]": {"system": "IKBKE kinase-dependent activity of IRF3", "settings": "ref [44]; cited from earlier work"}, "[4]": {"system": "SARS-CoV-2 B.1.351 pseudovirus", "settings": "in vivo, ip"}, "[5]": {"system": "immunoregulatory cytokines such as interferons and tumor necrosis factors", "settings": "in vivo and in vitro, ref [29], [30], [31], [32]; cited from earlier work"}, "[6]": {"system": "animal model", "settings": "repeated injections with high dose; ref [28]; cited from earlier work"}, "[7]": {"system": "RIG-I-like receptor (RLR) signaling pathway", "assay": "Transcriptome sequencing analysis of lymph node immune cells", "assay_type": "in vivo, Balb/c mice", "settings": "WGCNA; AAS (Fig. 4g) or naked amantadine (Fig S7)"}, "[8]": {"system": "SARS-CoV-2 infection and symptomatology", "settings": "in vivo; cited from earlier work"}, "[9]": {"settings": "naked amantadine; ref [33], [54], [55]; cited from earlier work"}, "[10]": {"system": "DC 2.4 cells", "assay": "DC 2.4 activation by flow cytometry", "assay_type": "cell-based", "settings": "10 μg/mL, 24 h", "outline": "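DC 2.4 cells (1 × 10^6 per well) were cultured 12 h, then exposed to 10 μg test compound or tetrapeptide for 24 h. Staining used DAPI live/dead for viability, anti-CD40 and anti-CD86 for maturation, and anti-IL-4 and anti-TNF-α for function. At least 50,000 cells per sample were read by flow cytometry.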"}, "[11]": {"settings": "naked amantadine; ref [33], [54], [55]; cited from earlier work", "remark": "listed apart in the source"}, "[12]": {"system": "DC 2.4 cells", "assay": "Cellular uptake inhibition", "assay_type": "cell-based", "settings": "read-out: inhibition rate of AAS uptake by DCs", "outline": "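DC 2.4 cells were grown in DMEM with 10% FBS and penicillin/streptomycin at 37 °C, 5% CO2, then seeded at 5 × 10^5 per well for 24 h. Cells were pretreated 1 h with 5 μM cytochalasin B or cytochalasin D, then given 5 μg Cy5-labelled AAS for 2 h. They were washed in PBS/2% FBS, fixed in 2% paraformaldehyde for 10 min, and Cy5 uptake was read by flow cytometry.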"}}, "data": [{"smiles": "CCn1c(-c2nonc2N)nc2c(C#CC(C)(C)O)ncc(OC[C@H]3CCCNC3)c21", "note": "[GSK690693]", "values": [{"measurement": "decrease of neutralizing antibody against B.1.617.2 vs AAS+RBD group", "setting": "[1]", "value": 6, "unit": "fold"}, {"measurement": "inhibition of STING-dependent IRF3 activation", "setting": "[2]", "value": "inhibit the activation of STING-dependent IRF3"}, {"measurement": "inhibition of IKBKE kinase-dependent activity of IRF3 (GSK690693)", "setting": "[3]", "value": "inhibit the IKBKE kinase-dependent activity of IRF3"}, {"measurement": "decrease of neutralizing antibody against B.1.351 vs AAS+RBD group", "setting": "[4]", "value": 7, "unit": "fold"}]}, {"smiles": "NC12CC3CC(CC(C3)C1)C2", "note": "[amantadine]", "values": [{"measurement": "secretion of immunoregulatory cytokines", "setting": "[5]", "value": "increase the secretion of multiple immunoregulatory cytokines"}, {"measurement": "adverse reactions", "setting": "[6]", "value": "not observed"}, {"measurement": "protein-protein interaction (PPI) network key genes", "setting": "[7]", "value": "three RLR signaling pathway-related genes (Oasl2, RIG-I and IRF3) located in the central position"}, {"measurement": "prevention of SARS-CoV-2 infection and symptomatology", "setting": "[8]", "value": "can prevent SARS-CoV-2 infection and symptomatology"}, {"measurement": "half-life period in vivo", "setting": "[9]", "value": "short half-life period"}, {"measurement": "immunostimulation activity against immune cells", "setting": "[10]", "value": "possesses the immunostimulation activity"}, {"measurement": "water solubility", "setting": "[11]", "value": "unsatisfactory water solubility"}]}, {"smiles": "C=C1[C@@H](C)[C@H]2[C@H](Cc3ccccc3)NC(=O)[C@]23OC(=O)/C=C/[C@H](O)CCC[C@@H](C)C/C=C/[C@H]3[C@@H]1O", "note": "[cytochalasin B]", "values": [{"measurement": "inhibition at 5 µM", "setting": "[12]", "value": 11.7, "unit": "%"}]}, {"smiles": "C=C1[C@@H](C)[C@H]2[C@H](Cc3ccccc3)NC(=O)[C@]23[C@H](OC(C)=O)/C=C/[C@@](C)(O)C(=O)[C@@H](C)C/C=C/[C@H]3[C@@H]1O", "note": "[cytochalasin D]", "values": [{"measurement": "inhibition at 5 µM", "setting": "[12]", "value": 46, "unit": "%"}]}, {"smiles": "CN(C)c1ccc(C(=C2C=CC(=[N+](C)C)C=C2)c2ccccc2)cc1.CN(C)c1ccc(C(=C2C=CC(=[N+](C)C)C=C2)c2ccccc2)cc1.O=C(O)C(=O)O.O=C([O-])C(=O)O.O=C([O-])C(=O)O", "note": "[malachite green oxalate]", "values": [{"measurement": "decrease of neutralizing antibody against B.1.351 vs AAS+RBD group", "setting": "[4]", "value": 4, "unit": "fold"}]}]}
